From ChEMBL document CHEMBL3286129, “Optimization of peptidomimetic boronates bearing a P3 bicyclic scaffold as proteasome inhibitors” (Eur J Med Chem, 2014)
Activity calls are given as the source filed them. No cut-off for these calls is given here.

Assays:
[1] = target: T1, Proteasome Macropain subunit MB1 (Homo sapiens, UniProt P28074); assay: Inhibition of chymotrypsin-like activity of 20S proteasome in human erythrocytes using Suc-Leu-Leu-Val-Tyr-AMC as substrate by fluorescence assay; details: read-out: Ki
T1 sequence (P28074 whole entry): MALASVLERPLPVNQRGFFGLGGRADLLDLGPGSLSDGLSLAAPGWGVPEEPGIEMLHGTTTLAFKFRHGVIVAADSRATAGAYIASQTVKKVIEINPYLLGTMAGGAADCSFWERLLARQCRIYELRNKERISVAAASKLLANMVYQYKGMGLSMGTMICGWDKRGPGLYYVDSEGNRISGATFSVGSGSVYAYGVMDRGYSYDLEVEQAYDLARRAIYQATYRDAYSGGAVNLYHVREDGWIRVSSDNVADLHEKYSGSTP

[2] = Cytotoxicity against human melanoma cells assessed as cell growth at 10 uM relative to control; type: functional; details: read-out: Activity
How it was run: (§1)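 Single-concentration screen against a panel of human cancer cell lines. Each value is the mean percent growth across the cell lines of that tumour subpanel.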

[3] = target: Proteasome Macropain subunit (Homo sapiens) (UniProt P49721); assay: Inhibition of trypsin-like activity of 20S proteasome in human erythrocytes using Boc-Leu-Arg-Arg-AMC as substrate by fluorescence assay; type: cell-based
How it was run: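 Human 20S proteasome 0.0025 mg/mL at 30 °C in 50 mM Tris pH 7.4, 50 mM NaCl, 0.5 mM EDTA, 0.03% SDS, 7.5% DMSO. Varied inhibitor concentrations; AMC release monitored continuously for 10 min, ex 380/em 460 nm. Ki derived from progress-curve IC50 fit.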

[4] = Cytotoxicity against human colon cancer cells assessed as cell growth at 10 uM relative to control; type: functional; details: Cancer cell lines, read-out: Activity; how it was run: as §1
[5] = target: Chymotrypsinogen A (Bos taurus, UniProt P00766); assay: Inhibition of bovine pancreatic alpha-chymotrypsin using Suc-Leu-Leu-Val-Tyr-AMC as substrate by fluorescence assay
How it was run: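 Enzyme incubated at 20 °C in 50 mM Tris pH 8.0, 100 mM NaCl, 5 mM EDTA, 7.5% DMSO with varied inhibitor concentrations. Substrate hydrolysis followed for 10 min. Ki from progress curves; mean of three determinations.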

[6] = Cytotoxicity against human CNSC cells assessed as cell growth at 10 uM relative to control; type: functional; details: read-out: Activity; how it was run: as §1
[7] = Cytotoxicity against human NSCLC cells assessed as cell growth at 10 uM relative to control; type: functional; details: read-out: Activity; how it was run: as §1
[8] = Cytotoxicity against human prostate cancer cells assessed as cell growth at 10 uM relative to control; type: functional; details: Cancer cell lines, read-out: Activity; how it was run: as §1
[9] = Cytotoxicity against human ovarian cancer cells assessed as cell growth at 10 uM relative to control; type: functional; details: Cancer cell lines, read-out: Activity; how it was run: as §1
[10] = Cytotoxicity against human breast cancer cells assessed as cell growth at 10 uM relative to control; type: functional; details: Cancer cell lines, read-out: Activity; how it was run: as §1
[11] = Cytotoxicity against human leukemia cells assessed as cell growth at 10 uM relative to control; type: functional; details: read-out: Activity; how it was run: as §1
[12] = Cytotoxicity against human renal cancer cells assessed as cell growth at 10 uM relative to control; type: functional; details: Cancer cell lines, read-out: Activity; how it was run: as §1
[13] = target: T2, Proteasome Macropain subunit MB1 (Homo sapiens) (UniProt P28074); assay: Inhibition of chymotrypsin-like activity of 20S proteasome in human erythrocytes using Suc-Leu-Leu-Val-Tyr-AMC as substrate at 20 uM by fluorescence assay relative to control
T2 sequence (whole entry): T1 sequence (P28074 whole entry)
How it was run: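 Single inhibitor concentration, equivalent DMSO as negative control. AMC fluorescence read at ex 380/em 460 nm; percent inhibition of ChT-L activity.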

Sequence of Proteasome Macropain subunit (Homo sapiens) (P49721 whole entry): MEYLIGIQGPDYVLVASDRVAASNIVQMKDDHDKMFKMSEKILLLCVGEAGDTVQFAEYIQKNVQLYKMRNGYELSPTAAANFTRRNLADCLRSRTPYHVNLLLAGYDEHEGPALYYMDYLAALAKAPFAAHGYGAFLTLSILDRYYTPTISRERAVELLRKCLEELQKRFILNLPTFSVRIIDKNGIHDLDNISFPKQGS

Row | Ki [1] | inhibition [3] | Ki [5] | inhibition [13] | SMILES | growth at 10 µM [2] | growth at 10 µM [4] | growth at 10 µM [6] | growth at 10 µM [7] | growth at 10 µM [8] | growth at 10 µM [9] | growth at 10 µM [10] | growth at 10 µM [11] | growth at 10 µM [12]
1 | 85 nM | inactive | Not Active | > 40% | COc1cc2ccn(CCC(=O)N[C@@H](CC(C)C)B(O)O)c(=O)c2cc1OC | 63.7% | 90.8% | 78.3% | 90.3% | 98.8% | 92.6% | 56.9% | 59% | 89%
2 |  | inactive |  |  | CC(C)CCNC(=O)CCn1ccc2ccc(Br)cc2c1=O | 94% | 104% | 97.2% | 97.7% | 103% | 104% | 94.5% | 83.4% | 86.1%
3 |  | inactive |  |  | CC(C)CCNC(=O)Cn1ccc2ccccc2c1=O | 104% | 100% | 102% | 97.2% | 101% | 104% | 103% | 99.5% | 97.4%
